Reference: publication PMC5901702 (Journal of biomolecular screening, 2012)

Each molecule was assayed on yeast y272 cotransformed with pWS192 and pWS496 (assay: Yeast toxicity assay). Settings: 100 µM compound; 44 h at 30 °C.
Format: cell-based
Summary of the method: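 Saturated starter culture of y272 carrying pWS192 (MFA1) and pWS496 (PGK-driven HA-tagged rat IDE) was diluted 1:2000 into SC-UW and treated with DMSO or compound (100 µM, or lower empirically chosen doses), in triplicate. Cultures were grown 44 h at 30 °C, or 72 h where needed.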

SMILES	yeast saturation density relative to DMSO-treated control
O=[N+]([O-])/C=C/c1cc2ccccc2[nH]1 [Compound 8]	completely inhibited growth
O=C(CCN1CC2CCC(CC2)C1)c1cccs1 [Compound 6]	completely inhibited growth
O=S(=O)(O)c1cc(O)c2c(O)c(N=Nc3cccc4ccccc34)c(S(=O)(=O)O)cc2c1 [Compound 3]	> 90%
O=S(=O)(O)CCCc1cccc2ccccc12 [Compound 1]	> 90%

Same assay, conditions: incubation extended to 72 h

SMILES	yeast culture density relative to DMSO-treated culture
O=C(O)c1ccc(Oc2nc3ccccc3s2)cc1 [Compound 7]	> 85%

Same assay, conditions: lower concentrations of compounds; 44 h

SMILES	yeast saturation density relative to DMSO-treated culture
O=[N+]([O-])/C=C/c1cc2ccccc2[nH]1 [Compound 8]	> 90%
O=C(CCN1CC2CCC(CC2)C1)c1cccs1 [Compound 6]	> 90%
Nc1nc(SCc2ccccc2Cl)cc(C(=O)O)n1 [Compound 5]	> 90%

Same assay, conditions: lowest concentration evaluated 12.5 µM; 44 h

SMILES	saturated growth of treated yeast cultures
O=C(O)c1ccc(Oc2nc3ccccc3s2)cc1 [Compound 7]	did not achieve saturated growth

These molecules were tested against T1, rat IDE (Rattus norvegicus, UniProt P35559) (assay: Insulin competition with a-factor–based substrate on rat IDE). Settings: 100 µM compound; […] (IC50) insulin; 0.1 M KPi.
T1 sequence (P35559 1-1019): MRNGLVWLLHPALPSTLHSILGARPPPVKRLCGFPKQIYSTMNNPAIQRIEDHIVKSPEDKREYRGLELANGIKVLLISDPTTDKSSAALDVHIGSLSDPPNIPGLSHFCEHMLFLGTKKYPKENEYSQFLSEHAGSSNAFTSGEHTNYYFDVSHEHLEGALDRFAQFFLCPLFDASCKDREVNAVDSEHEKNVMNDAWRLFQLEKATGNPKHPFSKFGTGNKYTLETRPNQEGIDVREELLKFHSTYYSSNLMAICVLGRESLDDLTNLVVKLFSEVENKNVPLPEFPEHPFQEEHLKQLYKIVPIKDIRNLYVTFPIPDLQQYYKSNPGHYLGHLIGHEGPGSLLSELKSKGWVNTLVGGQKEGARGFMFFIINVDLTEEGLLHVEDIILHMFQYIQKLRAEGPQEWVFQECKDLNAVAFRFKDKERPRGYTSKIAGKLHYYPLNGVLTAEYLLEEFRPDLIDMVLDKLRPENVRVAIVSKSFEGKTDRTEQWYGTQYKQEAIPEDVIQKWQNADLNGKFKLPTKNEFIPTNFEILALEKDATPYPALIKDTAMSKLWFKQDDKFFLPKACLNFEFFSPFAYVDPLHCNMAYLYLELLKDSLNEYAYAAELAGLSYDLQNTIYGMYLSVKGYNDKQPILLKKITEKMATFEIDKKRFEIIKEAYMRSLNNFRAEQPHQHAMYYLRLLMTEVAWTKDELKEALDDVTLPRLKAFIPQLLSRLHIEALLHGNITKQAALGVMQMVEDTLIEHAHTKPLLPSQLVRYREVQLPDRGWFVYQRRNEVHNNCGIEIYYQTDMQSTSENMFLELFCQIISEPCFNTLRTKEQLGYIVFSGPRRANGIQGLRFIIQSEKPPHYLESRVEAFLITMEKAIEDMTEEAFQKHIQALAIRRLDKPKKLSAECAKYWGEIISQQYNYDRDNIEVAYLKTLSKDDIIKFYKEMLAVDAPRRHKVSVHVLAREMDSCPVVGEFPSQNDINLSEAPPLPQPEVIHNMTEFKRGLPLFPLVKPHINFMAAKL
Format: biochemical

SMILES	ability to stimulate IDE activity in presence of insulin
Nc1nc(SCc2ccccc2Cl)cc(C(=O)O)n1 [Compound 5]	retained their ability to stimulate IDE activity
O=S(=O)(O)c1cc(O)c2c(O)c(N=Nc3cccc4ccccc34)c(S(=O)(=O)O)cc2c1 [Compound 3]	retained their ability to stimulate IDE activity
O=C(O)c1ccc(Oc2nc3ccccc3s2)cc1 [Compound 7]	retained their ability to stimulate IDE activity
O=S(=O)(O)CCCc1cccc2ccccc12 [Compound 1]	retained their ability to stimulate IDE activity

What follows are molecules tested against T2, bovine trypsin (Bos taurus, UniProt P00760) (assay: Target specificity: trypsin activity with a-factor–based peptide). Settings: 100 µM compound; relative to DMSO control = 100%.
T2 sequence (P00760 24-246): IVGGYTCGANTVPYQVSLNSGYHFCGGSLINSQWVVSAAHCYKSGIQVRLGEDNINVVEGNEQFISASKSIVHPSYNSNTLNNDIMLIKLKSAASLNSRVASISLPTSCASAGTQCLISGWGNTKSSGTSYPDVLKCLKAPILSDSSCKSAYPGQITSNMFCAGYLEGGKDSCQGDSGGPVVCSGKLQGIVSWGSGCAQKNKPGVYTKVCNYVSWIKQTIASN
Format: biochemical
Summary of the method: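 Single-dose specificity assay with a-factor–based fluorogenic peptide (50 µM) in 0.1 M KPi pH 7.6. Ste23p was used at 10 µg/mL and 30 °C; trypsin and pronase E at 0.5 µg/mL each under the 37 °C HTS conditions. Enzymes were preincubated 10 min with 100 µM compound. Triplicate rates were normalized by trypsin/pronase full digestion and given relative to DMSO control (100%).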

SMILES	% Activity Trypsin
Cn1ncc2c(NCCc3ccccc3)nc(Cl)nc21 [Compound 2]	115.1 ± 3.9%
O=[N+]([O-])/C=C/c1cc2ccccc2[nH]1 [Compound 8]	101.8 ± 1.8%
O=C(CCN1CC2CCC(CC2)C1)c1cccs1 [Compound 6]	111.5 ± 2.8%
Nc1nc(SCc2ccccc2Cl)cc(C(=O)O)n1 [Compound 5]	94.3 ± 5.4%
O=S(=O)(O)c1cc(O)c2c(O)c(N=Nc3cccc4ccccc34)c(S(=O)(=O)O)cc2c1 [Compound 3]	99.3 ± 2.2%
O=C(O)c1ccc(Oc2nc3ccccc3s2)cc1 [Compound 7]	111.0 ± 1.2%
O=S(=O)(O)CCCc1cccc2ccccc12 [Compound 1]	94.2 ± 0.3%

What follows are molecules tested against T1, rat IDE (assay: a-Factor production bioassay). Settings: 12.5 µM compound; 72 h; relative to DMSO-treated control.
Format: cell-based

SMILES	IDE-mediated a-factor production in vivo
Nc1nc(SCc2ccccc2Cl)cc(C(=O)O)n1 [Compound 5]	enhanced a-factor production in vivo

Same assay, conditions: 25 µM compound; 72 h; relative to DMSO-treated control

SMILES	IDE-mediated a-factor production in vivo
O=[N+]([O-])/C=C/c1cc2ccccc2[nH]1 [Compound 8]	enhanced a-factor production in vivo

Same assay, conditions: 50 µM compound; 72 h; relative to DMSO-treated control

SMILES	IDE-mediated a-factor production in vivo
O=C(CCN1CC2CCC(CC2)C1)c1cccs1 [Compound 6]	enhanced a-factor production in vivo

Same assay, conditions: 100 µM compound; 72 h; relative to DMSO-treated control

SMILES	IDE-mediated a-factor production in vivo
Cn1ncc2c(NCCc3ccccc3)nc(Cl)nc21 [Compound 2]	reduced the yield of a-factor produced
O=S(=O)(O)c1cc(O)c2c(O)c(N=Nc3cccc4ccccc34)c(S(=O)(=O)O)cc2c1 [Compound 3]	enhanced a-factor production in vivo
O=C(O)c1ccc(Oc2nc3ccccc3s2)cc1 [Compound 7]	reduced the yield of a-factor produced

What follows are molecules tested against T3, yeast Rce1p (Saccharomyces cerevisiae, UniProt Q03530) (assay: Target specificity: Rce1p activity). Settings: 100 µM compound; relative to DMSO control = 100%.
T3 sequence (Q03530 1-315): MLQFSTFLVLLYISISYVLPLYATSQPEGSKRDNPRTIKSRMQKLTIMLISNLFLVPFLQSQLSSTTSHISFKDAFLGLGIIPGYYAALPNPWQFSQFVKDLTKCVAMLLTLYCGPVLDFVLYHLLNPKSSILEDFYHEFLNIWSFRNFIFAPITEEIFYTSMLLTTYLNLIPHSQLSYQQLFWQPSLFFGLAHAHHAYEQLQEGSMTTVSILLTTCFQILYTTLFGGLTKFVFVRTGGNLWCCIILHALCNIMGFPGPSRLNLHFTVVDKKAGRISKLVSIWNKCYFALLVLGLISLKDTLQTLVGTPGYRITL
Format: biochemical
Summary of the method: (§1)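 Yeast-derived microsomes (250 µg/mL) enriched for Rce1p or Ste24p were preincubated 10 min with 100 µM compound. They were assayed with an internally quenched fluorogenic farnesylated K-Ras C-terminus–based peptide, read at 320/420 nm ex/em. Rates were in triplicate, normalized by trypsin/pronase complete digestion, and expressed relative to DMSO control (100%).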

SMILES	% Activity Rce1p
Cn1ncc2c(NCCc3ccccc3)nc(Cl)nc21 [Compound 2]	83.2 ± 3.4%
O=C(CCN1CC2CCC(CC2)C1)c1cccs1 [Compound 6]	90.1 ± 1.0%
Nc1nc(SCc2ccccc2Cl)cc(C(=O)O)n1 [Compound 5]	101.2 ± 11.0%
O=C(O)c1ccc(Oc2nc3ccccc3s2)cc1 [Compound 7]	89.6 ± 2.4%
O=S(=O)(O)CCCc1cccc2ccccc12 [Compound 1]	89.7 ± 3.8%

What follows are molecules tested against T1, rat IDE (assay: Native PAGE mobility shift of rat IDE). Settings: 100 µM compound; 60 min at 37 °C.
Format: binding
Summary of the method: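 Rat IDE was preincubated 60 min at 37 °C with compound (100 µM) or ATP (3 mM). It was mixed 1:1 with 2× native sample buffer (0.6 M Tris-HCl pH 6.8, 20% glycerol, bromophenol blue), run on 10% native PAGE at 4 °C and silver-stained.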

SMILES	native PAGE mobility shift of IDE
O=[N+]([O-])/C=C/c1cc2ccccc2[nH]1 [Compound 8]	noticeable shift
O=C(CCN1CC2CCC(CC2)C1)c1cccs1 [Compound 6]	noticeable shift
O=S(=O)(O)c1cc(O)c2c(O)c(N=Nc3cccc4ccccc34)c(S(=O)(=O)O)cc2c1 [Compound 3]	did not reveal a mobility shift

These molecules were tested against T4, yeast Ste24p (Saccharomyces cerevisiae, UniProt P47154) (assay: Target specificity: Ste24p activity). Settings: 100 µM compound; relative to DMSO control = 100%.
T4 sequence (P47154 1-453): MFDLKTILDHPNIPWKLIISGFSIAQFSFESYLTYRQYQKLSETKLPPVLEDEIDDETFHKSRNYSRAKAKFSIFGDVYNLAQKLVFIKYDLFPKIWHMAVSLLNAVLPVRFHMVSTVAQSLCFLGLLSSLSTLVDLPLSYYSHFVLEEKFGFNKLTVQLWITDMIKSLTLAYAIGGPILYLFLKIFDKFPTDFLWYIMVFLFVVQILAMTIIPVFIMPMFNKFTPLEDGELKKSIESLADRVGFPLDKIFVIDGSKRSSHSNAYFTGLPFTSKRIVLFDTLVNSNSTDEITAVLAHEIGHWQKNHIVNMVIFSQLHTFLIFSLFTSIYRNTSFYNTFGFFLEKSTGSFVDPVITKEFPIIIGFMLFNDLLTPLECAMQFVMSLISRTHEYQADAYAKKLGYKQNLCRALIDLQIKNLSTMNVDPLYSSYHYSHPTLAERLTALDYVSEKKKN
Format: biochemical
Summary of the method: as §1

SMILES	% Activity Ste24p
Cn1ncc2c(NCCc3ccccc3)nc(Cl)nc21 [Compound 2]	93.0 ± 6.8%
O=[N+]([O-])/C=C/c1cc2ccccc2[nH]1 [Compound 8]	89.2 ± 10.7%
O=C(CCN1CC2CCC(CC2)C1)c1cccs1 [Compound 6]	98.6 ± 9.9%
Nc1nc(SCc2ccccc2Cl)cc(C(=O)O)n1 [Compound 5]	131.4 ± 18.8%
O=C(O)c1ccc(Oc2nc3ccccc3s2)cc1 [Compound 7]	92.8 ± 13.1%
O=S(=O)(O)CCCc1cccc2ccccc12 [Compound 1]	97.2 ± 12.7%
